The source of these data is ChEMBL document CHEMBL1124949, “4-(1,2,5,6-Tetrahydro-1-alkyl-3-pyridinyl)-2-thiazolamines: a novel class of compounds with central dopamine agonist properties” (J Med Chem, 1990).

Molecules are shown by their SMILES. Active and inactive are the calls of the source. The rule behind the calls is not given here.

In test [1] the test system is Rattus norvegicus. Put plainly: Inhibition of locomotor activity was determined after oral administration in rat(50% inhibition at 3 mg/kg). The format is functional.
For test [2], the system named is Rattus norvegicus. Description: Decrease of DOPA formation effected by 30 mg/kg administered intraperitoneally in the striatum of GBL-treated rats. It is filed as functional. The following applies: ip, route intraperitoneal. The method, boiled down: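 Male Long-Evans rats dosed ip 1 h before sacrifice. GBL 750 mg/kg ip given 30 min and NSD 1015 100 mg/kg ip given 25 min before sacrifice. Striatal DOPA measured by HPLC with electrochemical detection. Decrease in DOPA formation at 30 mg/kg ip, n = 4 or 5.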

Test [3] deals with Rattus norvegicus. Put plainly: Reversal of 6-hydroxydopamine induced depression in lesioned rats was determined after dosing for a period of 30 minutes. The format is functional. The settings on record: 0.5 h. The method, boiled down:
(§1)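 Rats received 6-OHDA 200 μg icv plus pargyline 50 mg/kg ip and desmethylimipramine 25 mg/kg ip at least 1 month earlier, giving about 90% brain DA depletion. Drug was given sc and locomotion recorded for 30 min from dosing. ED200 is the dose doubling activity versus unlesioned controls, estimated from three or four doses with six animals per dose.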

The subject of test [4] is Rattus norvegicus. Put plainly: Reversal of reserpine-induced depression in rat after subcutaneous administration. The format is functional. The method, boiled down: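 Rats were pretreated with reserpine 5 mg/kg 24 h before testing, then given drug sc. Locomotor activity was recorded for 30 min starting immediately after dosing.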
The target in test [5] is T1, D(2) dopamine receptor (Rattus norvegicus, UniProt P61169). Put plainly: Inhibition of [3H]haloperidol binding for Dopamine receptor D2 in rat striatal membranes. It is filed as cell membranes, Membrane.
T1 sequence (P61169 whole entry): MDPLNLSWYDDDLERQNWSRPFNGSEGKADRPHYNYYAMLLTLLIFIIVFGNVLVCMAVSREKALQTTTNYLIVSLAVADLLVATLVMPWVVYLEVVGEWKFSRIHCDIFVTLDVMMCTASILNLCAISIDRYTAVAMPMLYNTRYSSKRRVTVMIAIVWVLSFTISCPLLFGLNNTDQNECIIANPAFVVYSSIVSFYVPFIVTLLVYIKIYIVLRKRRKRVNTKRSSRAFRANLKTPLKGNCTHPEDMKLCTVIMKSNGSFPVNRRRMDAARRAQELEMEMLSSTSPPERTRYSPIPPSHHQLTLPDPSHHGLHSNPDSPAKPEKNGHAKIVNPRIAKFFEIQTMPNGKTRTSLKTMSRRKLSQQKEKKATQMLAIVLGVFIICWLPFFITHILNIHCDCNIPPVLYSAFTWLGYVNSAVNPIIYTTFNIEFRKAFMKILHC
Test [6] deals with Rattus norvegicus. Put plainly: Percent of rats showing stereotyped behavior at the dose at 3 mg/kg dose level. The format is functional.
In test [7] the target is T1, D(2) dopamine receptor. Description: Inhibition of [3H]N-propylnorapomorphine binding to Dopamine receptor D2 of rat striatal membranes. It is filed as cell membranes, Membrane.
Test [8] has as its system Rattus norvegicus. Description: Percent inhibition of dopamine neuronal firing in substantia nigra of anesthetized rats after (ip) administration at 2.5 mg/kg. The format is functional.
Another test deals with D(1A) dopamine receptor (Rattus norvegicus, UniProt P18901). Description: Inhibition of binding of [3H]SCH-23390 to Dopamine receptor D1 was determined. The method, boiled down:
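D1 binding was displaced from [3H]SCH23390. IC50 was fitted by nonlinear regression from four or five concentrations.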

Test [9] deals with Rattus norvegicus. Put plainly: Inhibition of locomotor activity was determined after oral administration in rat. It is filed as functional. The method, boiled down:
(§2)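 Spontaneous exploratory locomotor activity was scored, with motor coordination (ataxia) checked in the same test. ED50 came from four to six doses, with 5–12 animals per dose.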

A further test deals with Mus musculus. Put plainly: Inhibition of locomotor activity was determined after intraperitoneal administration in mouse. It is filed as functional. The settings on record: ip. The method, boiled down: as §2
The target in test [10] is T1, D(2) dopamine receptor. Put plainly: Inhibition of [3H]haloperidol binding for Dopamine receptor D2 in rat striatal membranes. (2% inhibition at 10 e-6 M). It is filed as cell membranes, Membrane.
Test [11] deals with T1, D(2) dopamine receptor. Put plainly: Inhibition of [3H]haloperidol binding for Dopamine receptor D2 in rat striatal membranes. (25% inhibition at 10 e-6 M). The format is cell membranes, Membrane.
In test [12] the test system is Rattus norvegicus. Put plainly: Percent inhibition of dopamine neuronal firing in substantia nigra of anesthetized rats after (ip) administration at 2.5 mg/kg.
The subject of test [13] is Rattus norvegicus. Description: Decrease of DOPA formation effected by 30 mg/kg administered intraperitoneally in the striatum of GBL-treated rats. The following applies: at 30 mg/kg.
The test system of test [14] is Rattus norvegicus. Put plainly: Percent of animals showing stereotyped behavior in rats at the dose 0.3 mg/kg. It is filed as functional.
Test [15] deals with Rattus norvegicus. Put plainly: Inhibition of locomotor activity was determined after (sc) administration in rat (40% inhibition was determined at 3 mg/kg). The format is functional, organism-based. Also noted: dose 3 mg/kg.
Test [16] deals with T1, D(2) dopamine receptor. Description: Inhibition of [3H]haloperidol binding for Dopamine receptor D2 in rat striatal membranes. (36%inhibition at 10 e-6 M). It is filed as cell membranes, Membrane.
The target in test [17] is T1, D(2) dopamine receptor. Put plainly: Inhibition of [3H]haloperidol binding for Dopamine receptor D2 in rat striatal membranes. (41% inhibition at 10 e-6 M). It is filed as cell membranes, Membrane.
Test [18] deals with T1, D(2) dopamine receptor. Put plainly: Inhibition of [3H]haloperidol binding for Dopamine receptor D2 in rat striatal membranes. (15% inhibition at 10 e-6 M). It is filed as cell membranes, Membrane.
The test system of test [19] is Rattus norvegicus. Put plainly: Percent of animals showing stereotyped behavior in rats at 3 mg/kg. It is filed as functional.
The test system of test [20] is Rattus norvegicus. Description: Reversal of 6-hydroxydopamine induced depression in lesioned rats after dosing for a period of 30 minutes. It is filed as functional. The following applies: 0.5 h. The method in brief:
as §1

Test [21] has as its system Rattus norvegicus. Description: Inhibition of locomotor activity was determined after oral administration at a dose of 1 mg/kg in rat. The format is functional.
[22] abbreviates: Rattus norvegicus, sc, read-out: ED50.

Chain of D(1A) dopamine receptor (P18901 whole entry): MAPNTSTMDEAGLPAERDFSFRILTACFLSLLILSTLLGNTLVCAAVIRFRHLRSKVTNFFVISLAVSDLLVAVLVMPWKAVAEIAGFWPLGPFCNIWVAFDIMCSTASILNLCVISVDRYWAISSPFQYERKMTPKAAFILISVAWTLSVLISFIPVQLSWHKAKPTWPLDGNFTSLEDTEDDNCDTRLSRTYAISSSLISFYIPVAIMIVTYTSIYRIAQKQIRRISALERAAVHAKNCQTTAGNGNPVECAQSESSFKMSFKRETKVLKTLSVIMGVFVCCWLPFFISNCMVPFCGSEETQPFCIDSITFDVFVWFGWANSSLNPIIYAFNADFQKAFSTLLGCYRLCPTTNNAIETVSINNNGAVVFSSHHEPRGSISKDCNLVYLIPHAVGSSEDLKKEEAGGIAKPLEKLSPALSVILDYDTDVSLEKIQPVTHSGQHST

As usually defined, the ED50 is the dose at which the effect has come halfway, by size or by number of responders. As usually defined, the inhibition in vivo is how much of the control response was suppressed. Read a high inhibition in vivo as a response far below the control. Usually IC50 stands for the concentration that gives 50% inhibition. Lower therefore signals greater potency in that assay. Consider `CCCN1CCC=C(c2csc(N)n2)C1`, for which it took a dose of 3 mg/kg to reach the 50% effect level in the test on Rattus norvegicus [1] (ED50 at 3 mg/kg). In addition, the inhibition in vivo at 30 mg/kg in the test with Rattus norvegicus [2] is 100%. In addition, the ED200 in the test on Rattus norvegicus [3] was 0.4 mg/kg. In the test on Rattus norvegicus [4] (setting [22]), the 50% effective dose (ED50) is greater than 30 mg/kg. Also, the figures for the IC50 on D(2) dopamine receptor [5], on D(2) dopamine receptor [7] and on D(1A) dopamine receptor were 958 nM, 596 nM and greater than 50000 nM, respectively. The molecule further returned an Animals with Rattus norvegicus [6] of 100%. 2.5 mg/kg produced 100% inhibition in vivo with Rattus norvegicus [8].

For the molecule `CCCCCCCN1CCC=C(c2csc(N)n2)C1.Cl.Cl`, the ED50 in the test with Rattus norvegicus [4] (setting [22]) and in the test on Rattus norvegicus [9] was greater than 30 mg/kg in each case. The IC50 at D(2) dopamine receptor [5] turned out to be 2170 nM; on D(2) dopamine receptor [7], 5130 nM.

Take `CCCN1CCCC(c2cccc(O)c2)C1` (racemic): the ED50 amounted to 30 mg/kg in the test on Rattus norvegicus [4] (setting [22]) and 3 mg/kg in the test on Rattus norvegicus [9].

In the test with Mus musculus, `CCCN1CCC=C(c2cnc(N)s2)C1` displayed an ED50 of 19.1 mg/kg. At D(2) dopamine receptor [10], the IC50 was greater than 1000 nM.

With `CCCN1CCC=C(c2csc(NC)n2)C1`, the figures for the IC50 on D(2) dopamine receptor [11] and on D(2) dopamine receptor [7] were greater than 1000 nM and greater than 10000 nM, respectively.

The inhibition is how much of the control response was suppressed. Low values mean a response near the control, high ones a response far below the control. `CN1CCC=C(c2csc(N)n2)C1.Cl.Cl`: the ED50 in the test with Rattus norvegicus [4] (setting [22]) was greater than 30 mg/kg. Also, the inhibition with Rattus norvegicus [12] and in the test with Rattus norvegicus [13] was 100% each time. Also, the ED50 entry with Rattus norvegicus [9] is “inactive”. The same molecule displayed an IC50 on D(2) dopamine receptor [5] of 1040 nM.

With `Cl.Cl.Nc1nc(C2=CCCN(CCc3ccccc3)C2)cs1`, the ED50 with Rattus norvegicus [4] (setting [22]) was determined as 5.8 mg/kg; in the test with Rattus norvegicus [9], 33.6 mg/kg. The IC50 at D(2) dopamine receptor [5] came to 1080 nM; on D(2) dopamine receptor [7], 911 nM.

Take `CN1CCc2cccc3c2[C@H]1Cc1ccc(O)c(O)c1-3` [APOMORPHINE]: in the test on Rattus norvegicus [14], the Animals worked out at 100%. Moreover, the 50% effective dose (ED50) with Rattus norvegicus [4] (setting [22]) came out at 0.1 mg/kg.

In the case of `CCCN1CCCC(c2cccc(O)c2)C1` (stereo unspecified) [listing 1 of 2 here], the ED50 entry in the test on Rattus norvegicus [15] is “inactive”.

In the case of `CCCCCCN1CCC=C(c2csc(N)n2)C1.Cl.Cl`, the ED50 in the test on Rattus norvegicus [4] (setting [22]) is greater than 30 mg/kg. Also, the IC50 is greater than 1000 nM on D(2) dopamine receptor [16] and 5330 nM at D(2) dopamine receptor [7].

Regarding `CCCN1CCC=C(c2csc(C)n2)C1.Cl.Cl`, in the test on Mus musculus, the ED50 is greater than 30 mg/kg. The same molecule yielded an IC50 on D(2) dopamine receptor [17] greater than 1000 nM.

`CCCN1CCCC(c2csc(N)n2)C1.Cl.Cl` (stereo unspecified) came in with an inhibition in vivo at 30 mg/kg in the test on Rattus norvegicus [2] of 55%. Moreover, the IC50 at D(2) dopamine receptor [18] is greater than 1000 nM. Also, in the test with Rattus norvegicus [9], the ED50 came to 18.9 mg/kg.

For the molecule `CCCCN1CCC=C(c2csc(NC)n2)C1.Cl.Cl`, the results for the ED50 in the test with Mus musculus and in the test with Rattus norvegicus [9] were 4.4 mg/kg and 16.7 mg/kg, respectively. This molecule also had an IC50 at D(2) dopamine receptor [11] greater than 1000 nM.

As to `CCN1CCC=C(c2csc(N)n2)C1`, the ED50 in the test on Rattus norvegicus [4] (setting [22]) was greater than 30 mg/kg. Moreover, the inhibition with Rattus norvegicus [12] was 96%; in the test with Rattus norvegicus [13], 92%. Further, the ED50 entry in the test on Rattus norvegicus [9] was “inactive”. The IC50 at D(2) dopamine receptor [5] amounted to 945 nM; at D(2) dopamine receptor [7], 411 nM.

`CCCN1CCCC(c2cccc(O)c2)C1` (stereo unspecified) [listing 2 of 2 here]: the ED50 in the test with Rattus norvegicus [4] came to 30 mg/kg.

`CCCCN1CCC=C(c2csc(N)n2)C1.Cl.Cl`: testing at 30 mg/kg in the test on Rattus norvegicus [2] gave an inhibition in vivo of 0%. Besides, the ED50 with Rattus norvegicus [4] (setting [22]) was greater than 30 mg/kg; in the test with Rattus norvegicus [9], 5.4 mg/kg. Moreover, the IC50 on D(2) dopamine receptor [5] came to 2120 nM; on D(2) dopamine receptor [7], 3980 nM. Besides, in the test with Rattus norvegicus [8], testing at 2.5 mg/kg gave an inhibition in vivo of 0%.

For the molecule `Br.Br.CCCCCN1CCC=C(c2csc(N)n2)C1`, the results for the ED50 in the test on Mus musculus, in the test with Rattus norvegicus [4] (setting [22]) and with Rattus norvegicus [9] were 4.1 mg/kg, greater than 30 mg/kg and 15.6 mg/kg, respectively. This molecule yielded an inhibition in vivo at 30 mg/kg in the test with Rattus norvegicus [2] of 0%. Moreover, the IC50 worked out at 1850 nM on D(2) dopamine receptor [5] and 6400 nM on D(2) dopamine receptor [7].

Turning to `C=CCN1CCC=C(c2csc(N)n2)C1`, the ED50 in the test on Mus musculus amounted to 2.8 mg/kg; with Rattus norvegicus [4] (setting [22]) it was 8.7 mg/kg. This molecule also came in with an Animals in the test on Rattus norvegicus [19] of 100%. The same molecule showed an inhibition in vivo at 30 mg/kg with Rattus norvegicus [2] of 100%. Moreover, the ED200 with Rattus norvegicus [20] was 0.3 mg/kg. Besides, the inhibition in vivo at 1 mg/kg in the test on Rattus norvegicus [21] turned out to be 30%. Besides, the IC50 was 440 nM at D(2) dopamine receptor [5], 257 nM on D(2) dopamine receptor [7] and greater than 50000 nM at D(1A) dopamine receptor. 2.5 mg/kg produced 100% inhibition in vivo with Rattus norvegicus [8].
